Screens (PubChem BioAssay)
SENP6 inh – blocks the human protease SENP6 | Q9GZR1 | Recombinant SENP6 catalytic domain, aminoluciferin luminescence | inhibition, % at 10 µM | hit rate 1.8% among 330,000 | AID 2599;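 active = inhibition above about 50% at the single tested dose, limit read from the data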
SENP8 block-1 – inhibitors of human SENP8 protease | Q96LD8 | recombinant SENP8, Nedd8 substrate fluorescence | inhibition, % at 20 µM | hit rate 0.64% among 360,000; in the data active = inhibition mostly above about 40%, no sharp cut-off; inactive = mostly below about 27%
SENP1 inh – blocks the human SENP1 SUMO protease catalytic domain. Q9P0U3. recombinant SENP1 catalytic domain, CyPet-SUMO1-YPet FRET cleavage. inhibition, % at 10 µM. hit rate 0.21% among 360,000;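 active = inhibition at least 30% at 10 µM, raw YFP signal under a set limit, fluorescence ratio 0.5 to 1.5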
Target sequence (Q9P0U3 419-644 limits assumed): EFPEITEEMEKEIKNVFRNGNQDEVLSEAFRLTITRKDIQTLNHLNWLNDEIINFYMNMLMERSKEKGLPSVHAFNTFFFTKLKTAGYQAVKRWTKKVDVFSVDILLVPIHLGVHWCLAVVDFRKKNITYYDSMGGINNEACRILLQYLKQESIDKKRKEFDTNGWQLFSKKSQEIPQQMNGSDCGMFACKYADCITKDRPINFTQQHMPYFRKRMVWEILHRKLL
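Controls: no-enzyme wells low, DMSO-plus-enzyme wells high control. Test system: human recombinant His6-tagged SENP1 catalytic domain enzyme. Reagent: SFCypet-SUMO1-SFYpet FRET protein substrate, 25 nM final. Doses: one dose per compound, 10 µM, 0.5% DMSO. Detection: FRET, CFP and YFP emission. Timing: 50 min reaction at room temperature.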
SENP7 inh – inhibitors of human SENP7 protease; inhibition, % at 5 µM; AID 434973; hit rate 1.5% among 330,000; recombinant SENP7, Z-RLRGG-aminoluciferin luminescence, 40 min;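 active = inhibition above about 50% at the single test dose, limit read from the data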
Target sequence (Q9BQF6 706-1050 limits assumed): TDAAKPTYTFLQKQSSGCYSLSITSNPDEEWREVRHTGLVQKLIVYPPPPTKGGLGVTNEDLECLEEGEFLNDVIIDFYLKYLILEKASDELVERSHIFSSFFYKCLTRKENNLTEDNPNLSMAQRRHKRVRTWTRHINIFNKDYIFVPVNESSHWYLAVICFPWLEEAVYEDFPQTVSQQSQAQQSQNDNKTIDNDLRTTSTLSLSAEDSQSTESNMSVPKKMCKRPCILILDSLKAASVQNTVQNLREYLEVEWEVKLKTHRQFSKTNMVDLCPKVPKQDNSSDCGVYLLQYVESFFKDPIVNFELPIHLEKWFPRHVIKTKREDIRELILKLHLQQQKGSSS
SENP8 block-2 – inhibitors of human SENP8 protease; AID 2540; inhibition, % at 10 µM; hit rate 1.2% among 330,000; purified SENP8, Z-RLRGG-aminoluciferin cleavage, luminescence; Q96LD8; in the data active = inhibition above about 50%
SENP8 inh conf – confirmation of human SENP8 protease inhibitors. shares compounds with SENP8 block-1. purified SENP8, Nedd8-AMC/pro-Nedd8 cleavage fluorescence, 30 min. inhibition, % at 25 µM. hit rate 15% among 1,400. AID 624319; in the data active = inhibition mostly above about 39%, no sharp cut-off; inactive = mostly below about 34%
Numbers stand for hits; i = inactive; nt = not tested or not shown. A selection: hits, their analogues and other compounds. The true share with any hit is near 2.5%.

SMILES | SENP6 inh | SENP8 block-1 | SENP1 inh | SENP7 inh | SENP8 block-2 | SENP8 inh conf
CN(CCO)c1cc(Sc2nc3ccccc3s2)c2nonc2c1[N+](=O)[O-] | i | 55 | i | i | i | i
CN(C)c1ccc2nsnc2c1[N+](=O)[O-] | i | 43 | i | i | i | i
COc1ccc(Nc2cc(C)nc(N3CCN(C(=O)c4ccc5c(c4)OCO5)CC3)n2)cc1 | i | i | i | i | i | nt
O=C(CSc1ncccc1C(=O)O)c1ccccc1 | i | i | i | i | i | nt
CC1(/[N+]([O-])=C/c2ccc(Cl)cc2Cl)CCCCC1=O (centres undefined) | i | 46 | i | i | i | i
Cc1ccc(C(=O)N2C(=S)C(c3ccc(F)cc3)=NC23CCN(C)CC3)cc1 | i | 66 | i | i | i | 58
CCCCOc1cc(NCc2ccccc2)c2ncn(C(C)C)c2c1 | i | 51 | i | i | i | 65
Nc1ccc(N=Nc2ccccc2)cc1[N+](=O)[O-] | nt | i | i | nt | nt | nt
CSCC[C@H](NC(=O)N1C[C@H]2C[C@@H](C1)c1cccc(=O)n1C2)C(=O)Nc1ccc(NC(C)=O)cc1 | i | 46.5 | i | i | i | i
COc1ccc(CNC(=O)CN(C(=O)CCC(=O)Nc2ccccn2)c2cccc(C)c2C)cc1 | i | i | i | i | i | nt
Cc1ccc(Sc2ccc(/C=N/O)cc2[N+](=O)[O-])cc1 | i | 42 | i | i | i | i
COCCOCCn1c(CCCO)nc2ccccc21 | i | i | i | i | i | nt
O=[N+]([O-])c1ccc2nc(-c3ccccc3[N+](=O)[O-])[nH]c2c1 | i | i | i | i | i | nt
COC(=O)Cc1c(C)nc2nc(-c3ccc(C)cc3)[nH]n2c1=O | i | 46 | i | i | i | i
COc1ccc(N2CCN(S(=O)(=O)c3c(C(=O)N4CCOCC4)c(C)n(C)c3C)CC2)cc1 | i | i | i | i | i | nt
O=C(N/N=C/C=C/c1ccccc1)NC1CCCCC1 | i | i | i | i | i | nt
CCOc1ccc(S(=O)(=O)NCCC(=O)NCC(c2ccc(OC)cc2)N2CCCC2)cc1 (centres undefined) | i | i | i | i | i | nt
O=C(CSc1nnnn1-c1ccccc1)N1CCc2ccccc2C1 | i | i | i | i | i | nt
CCOC(=O)C1CC2CC(C1)CN(C(=O)C1CCCCC1)C2 (centres undefined) | i | i | i | i | i | nt
COc1cc(Br)c(C(=O)c2nccc3cc(OC)c(OC)cc23)cc1OC | 90 | 113 | i | 92 | 95 | 101
CCC(=O)Nc1ccc(C(=O)COC(=O)CCN2C(=O)C3CC=CCC3C2=O)cc1 (centres undefined) | i | i | i | i | i | nt
CCOc1ccccc1NC(=O)C1CCN(C(=O)C2CC(=O)N(c3ccc(C)cc3)C2)CC1 (centres undefined) | i | i | i | i | i | nt
Brc1ccc(/C=N/Nc2ccccc2)cc1 | i | i | i | i | i | nt
CCOc1ccc(CN(C)C(=O)CNC(=O)C2CCCCC2)cc1OC | i | i | i | i | i | nt
CN(C)CCCN(C(=O)COc1ccccc1)c1nc2ccc(F)cc2s1 | i | i | i | i | i | nt
SMILES | SENP6 inh | SENP8 block-1 | SENP1 inh | SENP7 inh | SENP8 block-2 | SENP8 inh conf
CCCC(=O)N1CCN(c2ccc(NC(=O)c3ccc(N4CCCC4)c([N+](=O)[O-])c3)cc2Cl)CC1 | i | 45 | i | i | i | i
O=C(COC(=O)c1ccc(Br)cc1)NCCc1ccccc1 | i | i | i | i | i | nt
O=C(Nc1c(-c2ccccc2)[nH][nH]c1=O)c1ccc(Br)cc1 | nt | 58 | i | nt | nt | i
Cc1ccc(NC(=O)c2ccc(N3CCOCC3)c([N+](=O)[O-])c2)cc1S(=O)(=O)N1CCOCC1 | i | 44 | i | i | i | i
Clc1nssc1=Nc1ccc(Br)cc1 | nt | 44 | i | nt | nt | i
CCO[C@@H]1OC(C(=O)N2CCCCCCC2)=C[C@H](C2CCCCC2)[C@H]1CCCO | i | i | i | i | i | nt
COCCn1c(Cc2ccccc2)nnc1SCc1ccc([N+](=O)[O-])cc1 | i | i | i | i | i | nt
CCCN1C=CC(=CC=C(C#N)C#N)C=C1 | i | 50 | i | i | i | i
CS(=O)(=O)O/N=C1\CCCCC1c1ccc([N+](=O)[O-])cc1[N+](=O)[O-] (centres undefined) | i | i | i | i | i | nt
c1ccc(/N=C2\N=C(Nc3ccccn3)c3ccccc32)nc1 | i | 42.1 | i | i | i | i
CCN1CCN(c2ccc(NC(=O)c3ccc([N+](=O)[O-])o3)cc2Cl)CC1 | nt | 52 | i | nt | nt | i
COc1cc(=O)n(C)c2c(O)cccc12 | i | 56 | i | i | i | i
O=C1CN(C(=O)NCC(=O)N[C@@H](Cc2ccccc2)C(=O)O)c2ccccc2N1 | i | 46 | i | i | i | i
Cc1ccc(C(=O)Nc2ccccc2[N+](=O)[O-])cc1S(=O)(=O)N1CCOCC1 | i | i | i | i | i | nt
Cc1cc(C)n2c(NC3CCCC3)c(-c3cc4ccccc4o3)nc2n1 | nt | i | i | nt | nt | nt
Cc1ccc(C)c(C(C)NC(=S)NCc2ccc(F)cc2)c1 (centres undefined) | i | i | i | i | i | nt
O=C(Nc1ccc([N+](=O)[O-])cc1)Nc1ccc(N2CCOCC2)c2nonc12 | i | 46 | i | i | i | i
Cc1ccc(Cc2cnc(NC(=O)/C(C#N)=C/c3ccc(-c4ccccc4[N+](=O)[O-])o3)s2)cc1 | i | 47 | i | i | i | i
CC1=NN(c2ccc(Cl)c(C(=O)O)c2)C(=O)C1 | i | 70 | i | i | i | i
COC(=O)c1ccc(NC(=O)C2CCCN2S(=O)(=O)c2ccc(OC)cc2)cc1 (centres undefined) | i | 41 | i | i | i | i
Cc1ccc(OCc2cc(C(=O)N(C)Cc3cc(C4CC4)n[nH]3)no2)cc1C | i | i | i | i | i | nt
C(=N\NC1=Nc2cccc3cccc1c23)/c1cccnc1 | i | 51 | i | i | i | i
CC(C)(C)NC(=O)NC(=O)C[n+]1ccc(Cc2ccc([N+](=O)[O-])cc2)cc1 | i | 50 | i | i | i | i
O=C(O)c1ccc(N/N=C/c2cc3c(cc2[N+](=O)[O-])OCO3)cc1 | i | i | i | i | i | nt
CCOC(=O)c1c(CN(C)C)n(C)c2ccc(OC(C)=O)cc12 | i | i | i | i | i | nt
CC(=O)Nc1ccc(C(=O)O)cc1 | i | 46 | i | i | i | i
CC1(C(=O)NS(=O)(=O)C2CC2)CCCN(C(=O)COCc2ccccc2)C1 (centres undefined) | nt | i | i | nt | nt | nt
O=C(N/N=C\c1ccc(Sc2ccccn2)o1)c1cccc(F)c1 | i | i | i | i | i | nt
O=[N+]([O-])c1cc(S(=O)(=O)N2CCCC2)ccc1NN=C1CCCCC1 | i | i | i | i | i | nt
COC(=O)C(CC(C)C)NC(=O)c1ccc([N+](=O)[O-])cc1 (centres undefined) | i | 43 | i | i | i | i
